Reference: ChEMBL document CHEMBL4513216, “Probing the Open Global Health Chemical Diversity Library for Multistage-Active Starting Points for Next-Generation Antimalarials” (ACS Infect Dis, 2020)

Test: Toxicity liver stage against HepG2, at 10uM
Format: cell-based
Set-up: test concentration 10 uM, cell line HepG2-A16-CD81EGFP
Conditions: human, HepG2-A16-CD81EGFP cells; read-out: INHIBITION
Method in brief: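 Uninfected HepG2-A16-CD81EGFP cells, 3 × 10^3 per well, 1536-well, plated on prespotted compound at 10 μM final, parasite-free screening media added to match infected plates; puromycin 10 μM positive, DMSO 0.5% negative; run in parallel with 48 h PbLuc assay at 37 °C, 5% CO2; viability by CellTiter-Glo luminescence, normalized to controls.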

| SMILES | cytotoxicity at 10 µM |
| --- | --- |
| COCC(=O)N1CCc2nc(C(=O)Nc3cccnc3)sc2CC1 | 7.98% |
| CCOC(C)c1nc(CN2CCNCC2)cs1 (configuration not stated) | -13.3% |
| CNC(=O)C1Cn2ccnc2C2(CCN(Cc3c(C)noc3C)CC2)O1 (configuration not stated) | -68.6% |
| O=C(NC1CC1)c1cc(C2CC2)nc2onc(C3CCNCC3)c12 | 7.16% |
| Cc1cc(Oc2ccccc2)nc(C2CCCCN2)n1 (configuration not stated) | -2.64% |
| CC(C)c1nnc(NC(=O)NC2CCOc3ccccc32)s1 (configuration not stated) | 18.1% |
| COc1cncc(-n2ccnc2-c2ccc(C(=O)O)s2)c1 | 0.571% |
| CC(=O)N1CCc2c(nc(N(C)C)nc2NCc2cccs2)C1 | -50.6% |
| CC1Cc2ccccc2N1Cc1occc1C(=O)OCC(N)=O (configuration not stated) | -9.18% |
| CCC(C)S(=O)(=O)N(Cc1ccco1)Cc1ccccc1O (configuration not stated) | 9.99% |
| O=C(OC1CCC1)c1ncccc1C(F)(F)F | 10.6% |
| CC(=O)N[C@H]1CCN(c2nc(C)nc3c2c(C)nn3C)C1 | 4.61% |
| COCCNc1nc(NCCc2ccccc2)nc2nccnc12 | 9.97% |
| CC(c1ccon1)N(C)C(=O)C1CCN(C(=O)C2CCC2)CC1 (configuration not stated) | 7.13% |
| Cc1cnn(C2CCCN(C(=O)c3ccc(-n4cccn4)nc3)C2)c1 (configuration not stated) | -6.12% |
| CS(=O)(=O)N1Cc2nccn2CC(CNC(=O)c2cccnc2)C1 (configuration not stated) | -143% |
| Cc1nc(CC(=O)N2CCCC(N(C)Cc3ccccc3)C2)cs1 (configuration not stated) | 9.38% |
| Cc1c(C(C)NC(=O)N2CCN(C3CCCC3)CC2)cnn1C (configuration not stated) | 3.02% |
| Cc1n[nH]c(C)c1C(N)C(=O)NCCc1csc(C(C)C)n1 (configuration not stated) | -8.64% |
| Cc1nccn1C1CCCN(C(=O)c2cccc(OCC(N)=O)c2)C1 (configuration not stated) | -13% |
| O=C1CC(c2ccccc2)C2(CCN(CC3CC3)CC2)N1 (configuration not stated) | -6.47% |
| Cc1ncnc(NCCCN2CCCCC2CO)c1C (configuration not stated) | -2.35% |
| O=C(Nc1cccc2c1CCCC2)C1CCCN1c1nccs1 (configuration not stated) | -4.15% |

| SMILES | cytotoxicity at 10 µM |
| --- | --- |
| Cc1cc(C(=O)N(C)Cc2ccccc2OCC(C)C)cc(=O)[nH]1 | 8.45% |
| CC(NC(=O)CCS(=O)(=O)C1CCCC1)c1nc(-c2ccccc2)c[nH]1 (configuration not stated) | 1.05% |
| COCCN(Cc1ccoc1)S(=O)(=O)c1ccc(OC)c(Cl)c1 | 6.27% |
| Cc1nccn1[C@@H]1CC[C@@H](N(C)S(=O)(=O)c2cccc(F)c2)[C@H]1O | -2.4% |
| CC(C(N)=O)N1CCN(c2ncc(Cl)cn2)CC1 (configuration not stated) | -1.26% |
| O=C1NCCO[C@H]2CN(C(=O)CCc3ccc(Cl)cc3)CC[C@@H]12 | 11.1% |
| CC(NC(=O)Nc1cnn(CC(N)=O)c1)c1ccc(Cl)s1 (configuration not stated) | 11.5% |
| COc1ccc(CN2CCC3(CC2)CCN(CC2CC2)C3=O)cc1 | 8.18% |
| Cc1nc(C)n(C2CCCN(C(=O)c3cnc[nH]3)C2)n1 (configuration not stated) | -5.04% |
| CCOc1ccc(Cl)c(C(=O)N2CCN(c3ncccn3)CC2)n1 | -1.9% |
| CC(C)N(C(=O)CCc1cccc(F)c1)C1CCOCC1 | -5.21% |
| O=C(c1ccsc1)N1CC(C(=O)N2CCOCC2)C2(CCOCC2)C1 (configuration not stated) | -1.1% |
| Cc1ccccc1C(=O)N1C[C@@H]2OCCN(c3ncccn3)[C@@H]2C1 | 29.5% |
| CCN(CC)c1ncnc2c(C)nn(CC)c12 | -2.01% |
| COC(=O)C1(NCC(=O)Nc2cc(C)ccc2OC)CCCCC1 | 4.02% |
| CC1(C)CNC(=O)c2nc(C3CCCN(C(=O)C4CC4)C3)[nH]c2C1 (configuration not stated) | 3.74% |
| CCC(C)(COc1ncccc1Cl)NCC(=O)NC1CCCCC1 (configuration not stated) | 0.651% |
| COc1ccc(C)cc1-c1csc(N)c1C#N | -5.18% |
| COCCN1C(=O)CO[C@H]2CN(Cc3c[nH]nc3-c3ccccc3)C[C@@H]21 | -4.04% |
| CN(Cc1ccsc1)C(=O)Nc1ccc(=O)n(C)c1 | 6.26% |
| Cc1ccoc1C(=O)N1Cc2c(Cn3ccnc3)nn(C)c2C1 | -68.5% |
| Cc1c[nH]c(CN2CC[C@@]3(O)CCN(C(=O)C4CCC4)C[C@H]3C2)n1 | 1.27% |
| O=C(Cc1cccc(F)c1F)NS(=O)(=O)c1cncc(Cl)c1 | 14.5% |

| SMILES | cytotoxicity at 10 µM |
| --- | --- |
| Cc1noc(CN2CCN(CCO)CC2)n1 | 2.17% |
| O=C1CC2(CCCNC2)C(=O)N1Cc1ccccc1 (configuration not stated) | 12.1% |
| CCC(NC(=O)C1CCN(S(C)(=O)=O)CC1)c1ccc(OC)c(C)c1 (configuration not stated) | -10% |
| CC1CCCN(C(=O)c2ncncc2Cl)C1 (configuration not stated) | 8.43% |
| Cc1nn(C)cc1Cn1c(=O)cnc2ccccc21 | 7.8% |
| COc1ccccc1C1(C(=O)NCCN2CCCCC2)CCOCC1 | -10.3% |
| Cc1nc(CN2CCO[C@@H]3CN(Cc4ccsc4)C[C@@H]3C2)cs1 | 2.99% |
| COC(=O)CN(C(=O)c1cccc(F)c1Cl)c1cccc(C)n1 | 9.5% |
| CNC(=O)NC(=O)CNc1cc(C(=O)OC)cc(C(F)(F)F)c1 | -0.0264% |
| Cc1cc(NC(=O)C2CCCN(C(=O)NCC(C)C)C2)ccn1 (configuration not stated) | -10.5% |
| Fc1ccc(CN2CCCn3cnc(COCC4CC4)c3C2)cc1 | 7.43% |
| CC(C)(CNc1ccc(C#N)c(C(F)(F)F)c1)C(N)=O | 20.2% |
| Cc1nn(C)c(Cl)c1C1CCCN1C(=O)c1ccc(C(N)=O)cn1 (configuration not stated) | -32% |
| CC(=O)NC1(C(=O)N2CCC(Nc3cccnn3)CC2)CCCCC1 | -5.26% |
| CNC(=O)Nc1cc(-c2ccc(Br)cc2)nn1CCO | -1.35% |
| CCN1CCC(NC(=O)Cc2csc(C(C)(C)C)n2)CC1 | -16.3% |
| CSCC(CCO)Nc1cccc(C(F)(F)F)n1 (configuration not stated) | 0.515% |
| CSCc1cccc(S(=O)(=O)NCCCO)c1 | -7.5% |
| COc1ccc(C(=O)N(C)Cc2nnc3ccccn23)c(OC)c1 | -3.03% |
| CC(C)(C)c1cnc(CN2CCCS(=O)(=O)CC2)o1 | -3.97% |
| O=c1ccc2c(n1CCN1CCCC1)CCN(Cc1ccoc1)CC2 | -8.97% |
| CN(CCCNS(=O)(=O)N1CCC2(CC1)OCCO2)c1ccccc1 | 9.13% |
| Cc1ccc(CC(=O)N2CCCC(c3cc(C(N)=O)[nH]n3)C2)cn1 (configuration not stated) | -14.2% |

| SMILES | cytotoxicity at 10 µM |
| --- | --- |
| CCn1ncnc1C(NC(=O)CC1CCN(C(C)C)CC1)C1CC1 (configuration not stated) | 8.6% |
| COc1ccc(CC(=O)N2CCN(Cc3ccco3)C[C@@H]2C)cc1 | 1.42% |
| Cn1cc(CN2CC[C@@H]3[C@H]2CCC(=O)N3c2ccccc2)cn1 | 7.42% |
| Cc1ccn(CCNc2ncnc3c2CCN(S(C)(=O)=O)CC3)n1 | -3.03% |
| CNC(=O)c1ccc(CN2CCC(N(C)Cc3noc(C)n3)C2)cc1 (configuration not stated) | 5.56% |
| NC(=O)CNC1(c2ccc(Br)cc2)CCOCC1 | -0.717% |
| Cc1nn(C(C)C)c(C)c1S(=O)(=O)Nc1cccc(C(=O)O)c1 | 9.53% |
| Cc1ncccc1NC(=O)c1nc2c(n1C)CCN(C(=O)C1CC1)C2 | -99.6% |
| O=C(NCCO)c1coc(Cn2cnc3ccccc32)n1 | -4.48% |
| O=C(c1cscn1)N1CCC[C@]2(C[C@@H](OCC3CC3)CO2)C1 | -69.9% |
| C=C(C)COc1cccc(CN(C)C(C)c2nccs2)c1 (configuration not stated) | -49.2% |
| Cc1nc(CN2CCN(C(=O)COc3c(C)ccc(C)c3C)CC2)no1 | -1.4% |
| Cn1ccc(CN2CCCC23CCN(Cc2nccn2C)CC3)n1 | -109% |
| C[C@H](O)CNC(=O)c1cnc(-c2ccccc2)nc1O | -17.8% |
| CCc1ccc(S(=O)(=O)Nc2cc(OC)c(OC)cc2C(=O)O)s1 | -7.22% |
| COCCC(=O)N1CCc2c(CNc3ncccn3)cncc2C1 | 9.05% |
| COc1ccc2cc(C3CN(C(=O)N(C)C)CCO3)ccc2c1 (configuration not stated) | 4.26% |
| CCc1noc(C(C)N2CCN(CC)CC2)n1 (configuration not stated) | -6.01% |
| N#Cc1ccc(OC[C@]23COC[C@H]2CN(Cc2ccccn2)C3)nc1 | -0.182% |
| c1ccc(CCN2CCN(c3ncnc4[nH]ccc34)CC2)cc1 | 5.09% |
| COc1ncccc1CNCc1cnc(N2CCOCC2)nc1 | 2.38% |
| O=C(NC[C@H]1OC[C@@H](NC2CCC(F)(F)CC2)[C@@H]1O)N1CCOCC1 | -0.0603% |
| CC(C)NC(=O)Nc1ccc(-c2nc3c([nH]2)CCNC3)cc1 | -3.5% |

| SMILES | cytotoxicity at 10 µM |
| --- | --- |
| NC(=O)CC1CCN(C(=O)NCc2cccc(-n3cccn3)c2)CC1 | -2.45% |
| O=C(NCCCn1ccnc1)c1csc2c1CCCC2 | -2.96% |
| Cc1cnccc1N1CCCN(C(=O)CCCc2cn[nH]c2)CC1 | -30.3% |
| CCC(C)CN1CCC(n2cc(C3CCCCC3)nn2)CC1 (configuration not stated) | -2.9% |
| CC1CN(C)CCN1C(=O)c1cnn(-c2cccc(Cl)c2)c1 (configuration not stated) | -8.68% |
| CCn1ccnc1CN1CCC(N(C)Cc2ncc(C)o2)C1 (configuration not stated) | -7.48% |
| Cc1ccc(CN(Cc2c[nH]cn2)C2CC(C)(C)NC(C)(C)C2)o1 | -0.105% |
| O=c1occ(CN2CCOCC2)c(O)c1CN1CCOCC1 | -12.1% |
| Cc1nc(C)c(C(=O)NCc2nc3cccc(C)c3n2C)o1 | 40.1% |
| CC(C)(C)C(=O)c1ccsc1NC(=O)CCNC(=O)c1ccco1 | -52.7% |
| O=C(c1cc(Cl)ccc1F)N1CCCC1Cn1cccn1 (configuration not stated) | 8.36% |
| CCn1ncc(S(=O)(=O)N[C@@H]2CC[C@@H](n3ccnc3)[C@@H]2O)c1C | -3.4% |
| Cc1ccc(CN(CCN(C)C)Cc2nc3ccccc3[nH]2)s1 | 3.34% |
| Cc1ccc(O)c(CNCC(C)c2nc3ccccc3o2)n1 (configuration not stated) | -1.74% |
| O=C(CN1CSCC1=O)NCC1CCN(c2ccccc2)C1 (configuration not stated) | 1.19% |
| CCc1nnc(CN(CC)C(=O)CCc2scnc2C)o1 | 7.22% |
| N#Cc1ccccc1C(=O)Nc1cccc(CN2CCC(CO)CC2)c1 | -140% |
| CC(C)Cc1nc(CCn2ccc(=O)[nH]c2=O)n(-c2ccccn2)n1 | -5.41% |
| Cc1occc1C(=O)N1CCc2ncnc(C3CCOC3)c2CC1 (configuration not stated) | -85% |
| CCOC(=O)N1CCCn2nc(C(=O)NCCN(C)C)cc2C1 | 3.13% |
